From EPA's CvTdb concentration-time database

Experiments:
Rat [1] = experiment: concentration in plasma after dosing; settings: 18 h; dosed: Gemfibrozil; 50 mg/kg; oral; Male; Sprague-Dawley
Rat [2] = experiment: concentration in plasma after dosing; settings: 4 h; dosed: Gemfibrozil; 50 mg/kg; oral; Male; Sprague-Dawley
Rat [3] = experiment: concentration in plasma after dosing; settings: 18 h; dosed: Gemfibrozil; 4.29 mg/kg; oral; Male; Sprague-Dawley
Rat [4] = experiment: concentration in plasma after dosing; settings: 10 h; dosed: Gemfibrozil; 4.29 mg/kg; oral; Male; Sprague-Dawley
Rat [5] = experiment: concentration in plasma after dosing; settings: 24 h; dosed: Gemfibrozil; 100 mg/kg; oral; Male; Sprague-Dawley
Rat [6] = experiment: concentration in kidney after dosing; settings: 1 h; dosed: Fluorotelomer alcohol 8+2; 24 mg/kg; oral; Male; Harlan Sprague Dawley
Rat [7] = experiment: concentration in plasma after dosing; settings: dosed: 678-39-7, 12 mg/kg, iv, Male, F344
Rat [8] = experiment: concentration in plasma after dosing; settings: dosed: 678-39-7, 12 mg/kg, iv, Male, F344; remark: listed apart in the source
Rat [9] = experiment: concentration in brain after dosing; settings: 12 h; dosed: Fluorotelomer alcohol 8+2; 24 mg/kg; oral; Male; Harlan Sprague Dawley
human = experiment: concentration in expired air after dosing; settings: dosed: trichloroethylene, 100 ppm, inhalation, duration: 4 hr, person
How it was run: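 Concentration-versus-time or amount-versus-time points were compiled from published in vivo toxicokinetic studies and from two structured collections. The studies were found by PubMed searching, classifier screening and manual review. Points were mostly digitised from plot screenshots with WebPlotDigitizer, otherwise copied from tables, and kept in the reported units. Dose, route, subject details and medium were curated by hand from each paper, and sampling and analytical methods follow each source and were often unreported.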

Rat [10] = experiment: concentration in brain after dosing; settings: 24 h; dosed: Perfluorooctane Sulfonate; 2 mg/kg; oral; Female; Harlan Sprague Dawley
Rat [11] = experiment: concentration in plasma after dosing; settings: 6 h; dosed: Perfluorooctane Sulfonate; 2 mg/kg; oral; Female; Harlan Sprague Dawley
Rat [12] = experiment: concentration in liver after dosing; settings: 3360 h; dosed: Perfluorooctane Sulfonate; 2 mg/kg; oral; Female; Harlan Sprague Dawley
Rat [13] = experiment: concentration in plasma after dosing; settings: 3360 h; dosed: Perfluorooctane Sulfonate; 2 mg/kg; oral; Female; Harlan Sprague Dawley
Rat [14] = experiment: concentration in kidney after dosing; settings: 864 h; dosed: Perfluorooctane Sulfonate; 2 mg/kg; oral; Female; Harlan Sprague Dawley
Rat [15] = experiment: concentration in plasma after dosing; settings: 24 h; dosed: Perfluorooctane Sulfonate; 2 mg/kg; oral; Female; Harlan Sprague Dawley
Rat [16] = experiment: concentration in brain after dosing; settings: 864 h; dosed: Perfluorooctane Sulfonate; 20 mg/kg; oral; Male; Harlan Sprague Dawley
Rat [17] = experiment: concentration in liver after dosing; settings: 1848 h; dosed: Perfluorooctane Sulfonate; 2 mg/kg; oral; Female; Harlan Sprague Dawley
Rat [18] = experiment: concentration in kidney after dosing; settings: 3360 h; dosed: Perfluorooctane Sulfonate; 20 mg/kg; oral; Male; Harlan Sprague Dawley
Rat [19] = experiment: concentration in kidney after dosing; settings: 24 h; dosed: Perfluorooctane Sulfonate; 20 mg/kg; oral; Female; F344
Rat [20] = experiment: concentration in kidney after dosing; settings: 864 h; dosed: Perfluorooctane Sulfonate; 2 mg/kg; oral; Female; Harlan Sprague Dawley; remark: listed apart in the source
Rat [21] = experiment: concentration in liver after dosing; settings: 24 h; dosed: Perfluorooctane Sulfonate; 20 mg/kg; oral; Female; F344
Rat [22] = experiment: concentration in plasma after dosing; settings: 7 min; dosed: 2-Methyltetrahydrofuran; 40 mg/kg; iv; Male; Harlan Sprague Dawley
Rat [23] = experiment: concentration in plasma after dosing; settings: 0.2 h; dosed: 2-Methyltetrahydrofuran; 40 mg/kg; iv; Male; Harlan Sprague Dawley
Rat [24] = experiment: concentration in plasma after dosing; settings: 0.2 h; dosed: 2-Methyltetrahydrofuran; 40 mg/kg; iv; Male; Harlan Sprague Dawley; remark: listed apart in the source
Rat [25] = experiment: concentration in brain after dosing; settings: 2 min; dosed: 2-Methyltetrahydrofuran; 40 mg/kg; iv; Female; Harlan Sprague Dawley
Rat [26] = experiment: concentration in brain after dosing; settings: 0.5 h; dosed: 2-Methyltetrahydrofuran; 40 mg/kg; iv; Male; Harlan Sprague Dawley
Rat [27] = experiment: concentration in plasma after dosing; settings: 6 h; dosed: 2-Methyltetrahydrofuran; 40 mg/kg; iv; Male; Harlan Sprague Dawley
Rat [28] = experiment: concentration in plasma after dosing; settings: 1.5 h; dosed: 2-Methyltetrahydrofuran; 40 mg/kg; iv; Male; Harlan Sprague Dawley
Rat [29] = experiment: concentration in liver after dosing; settings: 1 h; dosed: Perfluorohexanoic Acid; 80 mg/kg; oral; Female; Harlan Sprague Dawley
Rat [30] = experiment: concentration in plasma after dosing; settings: dosed: Perfluorohexanoic Acid, 40 mg/kg, iv, Male, F344

Cc1ccc(C)c(OCCCC(C)(C)C(=O)O)c1 [Gemfibrozil]
Settings	concentration in plasma [ng/mL]
Rat [1]	1100
Rat [2]	5620
Rat [3]	127
Rat [4]	189
Rat [5]	761

O=C(O)CCC(F)(F)C(F)(F)C(F)(F)C(F)(F)C(F)(F)C(F)(F)C(F)(F)F [Fluorotelomer acid 7+3]
Settings	concentration in brain [ng/g]	concentration in kidney [ng/g]
Rat [6]	–	310
Rat [9]	129	–

concentration in plasma [ng/mL]
Settings	0.5 h	0.75 h	9 h	12 h
Rat [7]	–	334	–	90
Rat [8]	167	–	164	–

ClC=C(Cl)Cl [trichloroethylene]
human
Settings	concentration in expired air [ppm]
0.2144 h	4.28
0.5331 h	2.8
1.023 h	1.97
2.042 h	1.38
4.039 h	0.761
5.983 h	0.736
7.98 h	0.579
10.1 h	0.488

O=S(=O)([O-])C(F)(F)C(F)(F)C(F)(F)C(F)(F)C(F)(F)C(F)(F)C(F)(F)C(F)(F)F [Perfluorooctane Sulfonate]
Settings	concentration in brain [ng/g]	concentration in kidney [ng/g]	concentration in liver [ng/g]	concentration in plasma [ng/mL]
Rat [10]	757	–	–	–
Rat [11]	–	–	–	4920
Rat [12]	–	–	2150	–
Rat [13]	–	–	–	428
Rat [14]	–	1390	–	–
Rat [15]	–	–	–	5040
Rat [16]	2500	–	–	–
Rat [17]	–	–	5940	–
Rat [18]	–	4360	–	–
Rat [19]	–	127000	–	–
Rat [20]	–	1390	–	–
Rat [21]	–	–	167000	–

CC1CCCO1 (stereo unspecified) [2-Methyltetrahydrofuran]
Settings	concentration in brain [ng/mL]	concentration in plasma [ng/mL]
Rat [22]	–	45700
Rat [23]	–	35700
Rat [24]	–	36100
Rat [25]	50400	–
Rat [26]	15200	–
Rat [27]	–	10.8
Rat [28]	–	12000

O=C(O)C(F)(F)C(F)(F)C(F)(F)C(F)(F)C(F)(F)F [Perfluorohexanoic Acid]
Settings	concentration in liver [ng/g]
Rat [29]	39700

Rat [30]
Settings	concentration in plasma [ng/mL]
0.5 h	23200
12 h	120
